Data: the EternaBench riboswitch data

System: MS2 coat protein
Experiment: apparent Kd, MS2 coat protein; higher = weaker binding; RNA-MaP array; FMN 200 µM where present
How it was run: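 Apparent Kd: the median of filtered binding-curve fits from single clusters. Designs were transcribed on Illumina sequencing-chip clusters by stalled E. coli RNA polymerase and titrated with SNAP-549-labelled MS2 coat protein from 0.7 or 1.5 nM, doubling to 3 µM, in 100 mM Tris-HCl pH 7.5, 80 mM KCl, 4 mM MgCl2, BSA, DTT, yeast tRNA and Tween-20. Each series ran without and then with constant ligand, and green signal was normalised to red-channel RNA signal and control-cluster median Fmax.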

[1] = designed as: OFF switch for flavin mononucleotide, no ligand
[2] = ligand present: flavin mononucleotide, designed as: OFF switch for flavin mononucleotide
[3] = designed as: ON switch for flavin mononucleotide, no ligand
[4] = ligand present: flavin mononucleotide, designed as: ON switch for flavin mononucleotide

“CCAGGCUGUGUGAGGAUAUGCUGGUCCUUGGAUCAGCAGAAGGCACAUGAGGAUCACCCAUGUGAGGAGCUUGG” was tested. Which “apparent Kd” value [1] did it give?
Its value is 20.2 nM.

And the “apparent Kd” value [2]?
Its value is 98.8 nM.

How did the “apparent Kd” value [1] turn out when “CCUUCAGCGAACGAUACGAAUGGACAUGAGGAUCACCCAUGUAGAAGGACAGGAGAAUAACGGCUGUAGGAUAUACAUUUAGUG” was run?
Its value is 39.9 nM.

What about the “apparent Kd” value [2] of the same sequence?
The value was 30 nM.

For “UACUUCCGAGGAUAUACAUGAGGAUCACCCAUGUGCUUCAGCAUCUAAUGAUGCAUGGGUAGAAGGCGGUAGUU”, which “apparent Kd” value [1] is on record?
Its value is 58.5 nM.

What about the “apparent Kd” value [2] of the same sequence?
Its value is 68.1 nM.

Which results are given for “UGAUAGGACAGAGGAUAUACGGAUAGGAUCUACUAUCCUCCUUUAAUAACAUGAGGAUCACCCAUGUAGAAGGCUGUCCUAUCU”?
apparent Kd [1]: 15.3 nM; apparent Kd [2]: 24.2 nM

How did the “apparent Kd” value [1] turn out when “UAAUUAAGUGUGAGGAUAUGCUGGUCCUUGGAUCAGCAGAAGGCACAUGAGGAUCACCCAUGUAAAUUAUUUAU” was run?
Its value is 103 nM.

And the “apparent Kd” value [2]?
The value was 437 nM.

For “GUGCCUUGGGAGAAGGCAGUAUGCAAAGCAUUCUGAGGAUAUUCAUACCGGAAACGGACAUGAGGAUCACCCAUGUGGCACAAA”, which “apparent Kd” value [3] is on record?
The value was 1210 nM.

And the “apparent Kd” value [4]?
Its value is 64.6 nM.

With “AGUCAGAGCAGAGGAUAUAUACAUGAGGAUCACCCAUGUGACUGACUACGCUAGAAAUAGCAUGUAUAGAAGGCUGCUCUGACA” as the sequence, how does the “apparent Kd” value [1] read?
The value was 344 nM.

What about the “apparent Kd” value [2] of the same sequence?
The value was 911 nM.

Which “apparent Kd” value [3] does the source give for “GUAGCUAUCGGAGGAUAUUUAUACCGUAAACGGACAUGAGGAUCACCCAUGUGGCGAAAGCCUUGGGAGAAGGCCGAUAGCUAC” here?
The value was 32.6 nM.

What about the “apparent Kd” value [4] of the same sequence?
The value was 4.68 nM.

“GUCCCACAUGAGGAUCACCCAUGUGAGGAUAUGGAUUCGCUGGCCGUAGCCAGUGGAUCCAGAAGGCGCGUGAU” was tested. Which “apparent Kd” value [1] did it give?
The value was 73.5 nM.

And the “apparent Kd” value [2]?
Its value is 77.2 nM.

Which results are given for “ACACUGUGAGGAUAUACAUGAGGAUCACCCAUGUUAAGGAAGUCGUGGUUAAUUUAAGGUAGAAGGCGCUUAUU”?
apparent Kd [1]: 41.3 nM; apparent Kd [2]: 42.8 nM

With “AACAAACAUGAGGAUCACCCAUGUCAGGAUAUCGAAACAACAAACAACAAACAACAAACGAGAAGGGACAACAA” as the sequence, how does the “apparent Kd” value [1] read?
Its value is 25.6 nM.

And the “apparent Kd” value [2]?
The value was 28.3 nM.

What does the source list for “AAGAAACAUGAGGAUCACCCAUGUAAAUUCAAGAGAGGAUAUCGUACAUGGAAGAUUCAACGAGAAGGCUCUAGAA”?
apparent Kd [3]: 36.5 nM; apparent Kd [4]: 18.4 nM

What does the source list for “GAUGCACAUGAGAAGGCGAUCAUGAAACAUGAUCGAGGAUAUCAUGUAAACAUGAGGAUCACCCAUGUAUGGGUAAAGUGCAUC”?
apparent Kd [3]: 446 nM; apparent Kd [4]: 32 nM

For “AGCAUGCUAGGAUAUACGAAACAUUAGGGUUCUUUGUAUGAACAUGAGGAUCACCCAUGUAGAAGGAGCGUGCA”, which “apparent Kd” value [1] is on record?
The value was 109 nM.

What about the “apparent Kd” value [2] of the same sequence?
The value was 170 nM.

With “AGGUGUAGAGGAUAUUCAUUCUUCCACAUGAGGAUCACCCAUGUCCUGGUCACCAAGGACGGAGAAGGCUACACCA” as the sequence, how does the “apparent Kd” value [1] read?
Its value is 70.2 nM.

And the “apparent Kd” value [2]?
Its value is 38.1 nM.

For “AGUGUCAUCGAGAAGGCCUCAACAUGAGGAUCACCCAUGUUGCCAAAAGGGAGGAUAUCGAUGAUACAGCUACGUUUCGUAGCA”, which “apparent Kd” value [3] is on record?
The value was 4.15 nM.

And the “apparent Kd” value [4]?
The value was 4.34 nM.

How did the “apparent Kd” value [1] turn out when “AAGAAGGACGCAGGAUAUCCAGGACCUCCCGCAGGAGAAGGGCGAGACAUGUGGAUCACCCAGACAUGAGGAUCACCCAUGUAG” was run?
The value was 22.5 nM.

And the “apparent Kd” value [2]?
Its value is 21 nM.

How did the “apparent Kd” value [1] turn out when “GGAAAUCAUGUAGGAUAUGCAUGGCGAAGCUACGCAGAAGGACAUGAGGAUCACCCAUGUUAUAGCGUUCGAGAAAGGAUGCAA” was run?
Its value is 20.1 nM.

And the “apparent Kd” value [2]?
The value was 87.9 nM.

“AUGGUUGUCGUAGGAUAUGUAGGAUAUUCCUACAUGAGGAUCACCCAUGUUCGCAUGGAAGAAGGACGGAAGGACGAUGACCAA” was tested. Which “apparent Kd” value [3] did it give?
The value was 249 nM.

And the “apparent Kd” value [4]?
The value was 118 nM.

For “AUACUAAAUGAAGGAUAUCUAAGCAUAAACCUGAGAGAAGGUCAUUUUUACAUGAGGAUCACCCAUGUUGUGAUUAAUGGGUAA”, which “apparent Kd” value [1] is on record?
The value was 201 nM.

And the “apparent Kd” value [2]?
The value was 366 nM.

Which “apparent Kd” value [1] does the source give for “UGAGAGUGAGGAUAUACGUCGCUGGUCCCGAUGGACGCAUGACAUGAGGAUCACCCAUGUAGAAGGCAUUUCCC” here?
The value was 33.8 nM.

What about the “apparent Kd” value [2] of the same sequence?
Its value is 128 nM.

What does the source list for “UGUUUUGAAGUAGGAUAUCAACACACAUGAGGAUCACCCAUGUUAGAUGUGGAUGUUGUAUGUUAUGAGAAGGACUUCGAUUCG”?
apparent Kd [1]: 25.6 nM; apparent Kd [2]: 95.4 nM

How did the “apparent Kd” value [3] turn out when “UGAAAACAUGAGGAUCACCCAUGUAAAAACAUGGGAGGAUAUUGAAAAAAAAAAAAAAAACAAGAAGGCCCAAAAA” was run?
The value was 386 nM.

What about the “apparent Kd” value [4] of the same sequence?
The value was 137 nM.

Which results are given for “CCUCCCUGAGGAUAUCCACCCUCAUACAUGAGGAUCACCCAUGUUCAUCCCUGAGUACCCGGAGAAGGCAGAUUUC”?
apparent Kd [1]: 168 nM; apparent Kd [2]: 148 nM

Which “apparent Kd” value [1] does the source give for “CUGAUGUGAGGAUAUCUAAAAGAAACUGGGCAAAAUACCAGAGAGAAGGCACAUGAGGAUCACCCAUGUAACGA” here?
Its value is 19.1 nM.

And the “apparent Kd” value [2]?
The value was 69.5 nM.

Which results are given for “GUCACCCGAUGAGGAUAUGCACAUGAGGAUCACCCAUGUGACCUCAUCGUGCCGGGAAGCCGGCUGCAGAAGGCAUUGAGGGAU”?
apparent Kd [1]: 7.76 nM; apparent Kd [2]: 7.25 nM

For “CGGGCACAUGAGGAUCACCCAUGUCAGGAUAUCGGCCGGCGGCCGCCGGGCCGCCGGCCGAGAAGGGACGCCCG”, which “apparent Kd” value [1] is on record?
The value was 16.4 nM.

And the “apparent Kd” value [2]?
The value was 18.7 nM.

“CUAGCCCAGCCCGCCUAGUUCGGGAGAAGGAGGAGACAUGAGGAUCACCCAUGUGGCCUUAUCUCCUAGGAUAUCCCGGCGGGA” was tested. Which “apparent Kd” value [1] did it give?
The value was 5.56 nM.

What about the “apparent Kd” value [2] of the same sequence?
The value was 21.6 nM.
